Assay results reported in ChEMBL document CHEMBL1125911, “Synthesis and biological activity of new HMG-CoA reductase inhibitors. 3. Lactones of 6-phenoxy-3,5-dihydroxyhexanoic acids” (J Med Chem, 1991).

Assays:
[1] = target: T1, 3-hydroxy-3-methylglutaryl-coenzyme A reductase (Homo sapiens) (UniProt P04035); assay: (§1) Inhibition of HMG-CoA reductase compared to mevinolin.; assay type: functional
T1 sequence (whole entry): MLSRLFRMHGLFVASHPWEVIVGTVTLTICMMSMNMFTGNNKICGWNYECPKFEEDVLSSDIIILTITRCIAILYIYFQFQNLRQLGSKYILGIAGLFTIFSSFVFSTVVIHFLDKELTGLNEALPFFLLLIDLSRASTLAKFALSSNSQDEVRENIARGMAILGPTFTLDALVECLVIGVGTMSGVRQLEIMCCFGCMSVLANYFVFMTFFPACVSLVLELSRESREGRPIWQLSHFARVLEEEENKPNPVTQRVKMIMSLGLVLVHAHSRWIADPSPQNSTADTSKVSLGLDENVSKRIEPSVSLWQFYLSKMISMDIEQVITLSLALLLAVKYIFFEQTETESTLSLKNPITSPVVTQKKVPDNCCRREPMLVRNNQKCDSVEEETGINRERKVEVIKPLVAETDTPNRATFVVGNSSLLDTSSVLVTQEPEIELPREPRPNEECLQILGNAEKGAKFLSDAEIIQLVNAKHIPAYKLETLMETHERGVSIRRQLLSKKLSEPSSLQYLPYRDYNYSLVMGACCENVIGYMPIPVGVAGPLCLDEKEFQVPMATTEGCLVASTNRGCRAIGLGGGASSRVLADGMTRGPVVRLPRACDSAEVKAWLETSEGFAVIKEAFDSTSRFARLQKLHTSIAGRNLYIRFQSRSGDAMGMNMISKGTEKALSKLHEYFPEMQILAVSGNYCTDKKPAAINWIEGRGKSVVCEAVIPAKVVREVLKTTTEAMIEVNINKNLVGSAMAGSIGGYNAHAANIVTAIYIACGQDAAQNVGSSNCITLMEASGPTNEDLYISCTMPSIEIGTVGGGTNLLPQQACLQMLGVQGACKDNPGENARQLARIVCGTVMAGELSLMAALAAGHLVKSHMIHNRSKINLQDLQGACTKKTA
Summary of the method: (§2)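 Solubilized, partially purified rat liver HMG-CoA reductase. IC50 from four or five inhibitor concentrations. Relative potency compared IC50 with mevinolin (set to 100), corrected for molecular weight.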

[2] = target: T2, 3-hydroxy-3-methylglutaryl-coenzyme A reductase (Rattus norvegicus, UniProt P51639); assay: In vitro inhibition of HMG-CoA reductase in solubilized rat liver.
T2 sequence (P51639 whole entry): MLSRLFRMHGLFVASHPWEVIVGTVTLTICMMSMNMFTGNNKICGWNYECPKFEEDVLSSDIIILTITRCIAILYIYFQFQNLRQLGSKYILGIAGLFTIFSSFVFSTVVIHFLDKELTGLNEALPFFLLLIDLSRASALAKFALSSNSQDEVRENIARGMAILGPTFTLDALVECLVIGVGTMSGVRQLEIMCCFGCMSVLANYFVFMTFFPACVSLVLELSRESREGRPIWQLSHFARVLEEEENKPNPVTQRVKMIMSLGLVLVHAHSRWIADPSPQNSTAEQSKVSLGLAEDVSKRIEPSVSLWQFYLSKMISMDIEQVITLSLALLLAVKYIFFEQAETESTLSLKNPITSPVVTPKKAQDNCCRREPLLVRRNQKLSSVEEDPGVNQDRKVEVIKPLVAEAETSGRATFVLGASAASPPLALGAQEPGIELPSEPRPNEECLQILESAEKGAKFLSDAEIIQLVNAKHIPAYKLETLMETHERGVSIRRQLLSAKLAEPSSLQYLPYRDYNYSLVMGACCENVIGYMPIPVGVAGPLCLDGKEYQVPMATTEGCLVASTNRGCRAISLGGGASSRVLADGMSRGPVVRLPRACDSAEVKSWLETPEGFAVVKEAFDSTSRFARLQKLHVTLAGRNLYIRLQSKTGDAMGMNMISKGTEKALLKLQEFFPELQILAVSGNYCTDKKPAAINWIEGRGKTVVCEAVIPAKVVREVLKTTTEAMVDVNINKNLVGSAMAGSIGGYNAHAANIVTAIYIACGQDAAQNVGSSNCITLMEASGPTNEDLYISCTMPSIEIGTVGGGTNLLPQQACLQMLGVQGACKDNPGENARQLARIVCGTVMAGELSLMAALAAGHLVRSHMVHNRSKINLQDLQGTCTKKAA

[3] = target: T3, 3-hydroxy-3-methylglutaryl-coenzyme A reductase (Homo sapiens, UniProt P04035); assay: Inhibition of the incorporation of sodium [14C]acetate into cholesterol in HEP G2 cells.; assay type: functional, cell-based, HepG2
T3 sequence (P04035 whole entry): T1 sequence (whole entry)

[4] = target: T4, 3-hydroxy-3-methylglutaryl-coenzyme A reductase (Rattus norvegicus) (UniProt P51639); assay: as §1; summary of the method: as §2
T4 sequence (whole entry): T2 sequence (P51639 whole entry)

SMILES	Relative potency [1]	IC50 [2]	IC50 [3]	Relative potency [4]
O=C(O)C[C@H](O)CC(O)COc1c(Cl)cc(Cl)cc1C(F)(F)C1CCCCC1 (stereo not given in full)	2	0.085 µM	2.5 µM	
Cc1c(OCC(O)C[C@@H](O)CC(=O)O)c(-c2ccc(F)cc2)nc2ccccc12 (stereo not given in full)	< 1	1 µM	> 5 µM	1
Cc1cc(C(c2ccc(F)c(C)c2)c2cc(Cl)cc(Cl)c2OCC(O)C[C@@H](O)CC(=O)O)ccc1F (stereo not given in full)		1 µM		
Cc1cc(C)c(OCC(O)C[C@@H](O)CC(=O)O)c(C(c2ccc(F)cc2)c2cccc(C(F)(F)F)c2)c1 (stereo not given in full)		0.09 µM		
CCC(C)(C)C(=O)NC(c1cc(C)cc(C)c1OCC(O)C[C@@H](O)CC(=O)O)C1CCCCC1 (stereo in doubt; 11x) [listing 1 of 2 here]	< 1			
Cc1cc(C)c(OCC(O)C[C@@H](O)CC(=O)O)c(C(c2ccc(F)cc2)C2CCCCC2)c1 (stereo not given in full)		0.095 µM		8
Cc1cc(C)c(OCC2C[C@@H](O)CC(=O)O2)c(C(Cl)C2CCCCC2)c1 (stereo not given in full)	< 1	> 1 µM	6.5 µM	
Cc1cc(C)c(OCC(O)C[C@@H](O)CC(=O)O)c(C(CC(C)C)c2ccc(F)cc2)c1 (stereo not given in full)		0.14 µM		
Cc1cc(C)c(OCC(O)C[C@@H](O)CC(=O)O)c(C(c2ccc(F)cc2)c2ccc(F)cc2)c1 (stereo not given in full)		0.07 µM		
O=C(O)C[C@H](O)CC(O)COc1c(Cl)cc(Cl)cc1CC1CCCCC1 (stereo not given in full)		0.027 µM		31
O=C(O)C[C@H](O)CC(O)COc1c(CCCOc2ccc(F)cc2)cccc1C1CCCC1 (stereo not given in full)		> 1 µM		< 1
CC(C)c1c(OCC(O)C[C@@H](O)CC(=O)O)c(C(c2ccc(F)cc2)c2ccc(F)cc2)cc2ccccc12 (stereo not given in full)	2	0.38 µM	3.5 µM	2
CC(C)c1cc(-c2ccccc2)cc(CC2CCCCC2)c1OCC(O)C[C@@H](O)CC(=O)O (stereo not given in full)	50	0.4 µM	0.1 µM	2
Cc1cc(Cl)cc(CC2CCCCC2)c1OCC(O)C[C@@H](O)CC(=O)O (stereo not given in full)		0.075 µM		12
O=C(O)C[C@H](O)CC(O)COc1c(Cl)cc(Cl)cc1C(F)=C1CCCCC1 (stereo not given in full)		0.095 µM		9
O=C(O)C[C@H](O)CC(O)COc1c(Cl)cc(Cl)cc1C(=O)C1CCCCC1 (stereo not given in full)		0.19 µM		4
Cc1cc(C)c(OCC(O)C[C@@H](O)CC(=O)O)c(CC2CCCCC2)c1 (stereo not given in full)		0.1 µM		9
CCC(C)(C)C(=O)NC(c1cc(C)cc(C)c1OCC(O)C[C@@H](O)CC(=O)O)C1CCCCC1 (stereo in doubt; 11w) [listing 1 of 2 here]		0.32 µM	15 µM	
O=C(O)C[C@H](O)CC(O)COc1cc(OCc2ccc(F)cc2)c(Cl)cc1Cl (stereo not given in full)		0.26 µM		3
Cc1cccc(CCCOc2ccc(F)cc2)c1OCC(O)C[C@@H](O)CC(=O)O (stereo not given in full)		0.25 µM		3

SMILES	Relative potency [1]	IC50 [2]	IC50 [3]	Relative potency [4]
CC(C)c1c(OCC(O)C[C@@H](O)CC(=O)O)c(-c2ccc(F)cc2)nc2ccccc12 (stereo not given in full)	20	0.05 µM	0.25 µM	16
Cc1cc(Cl)cc(CCCOc2ccc(Cl)cc2)c1OCC(O)C[C@@H](O)CC(=O)O (stereo not given in full)		0.05 µM		15
O=C(O)C[C@H](O)CC(O)COc1c(CCCOc2ccc(F)cc2)cc(Cl)cc1C1CCCC1 (stereo not given in full)		> 1 µM		< 1
CCC(C)(C)OC(=O)C(c1cc(C)cc(C)c1OCC(O)C[C@@H](O)CC(=O)O)C1CCCCC1 (stereo in doubt; 11s) [listing 1 of 2 here]	3			
CCC(C)(C)C(=O)NC(c1cc(C)cc(C)c1OCC(O)C[C@@H](O)CC(=O)O)C1CCCCC1 (stereo in doubt; 11w) [listing 2 of 2 here]	< 1			2
Cc1cc(Cl)cc(C(c2ccc(F)cc2)c2ccc(F)cc2)c1OCC(O)C[C@@H](O)CC(=O)O (stereo not given in full)		0.07 µM		
CCC(C)(C)OC(=O)C(c1cc(C)cc(C)c1OCC(O)C[C@@H](O)CC(=O)O)C1CCCCC1 (stereo in doubt; 11r) [listing 1 of 2 here]	< 1			12
Cc1cc(C)c(OCC(O)C[C@@H](O)CC(=O)O)c(C(C)c2ccc(F)cc2)c1 (stereo not given in full)		0.16 µM		
O=C(O)C[C@H](O)CC(O)COc1c(Cl)cc(Cl)cc1C(c1ccc(F)cc1)c1ccc(F)cc1 (stereo in doubt; 11pp)		0.95 µM		
O=C(O)C[C@H](O)CC(O)COc1c(Cl)cc(Cl)cc1-c1ccccc1 (stereo not given in full)		0.19 µM		5
O=C(O)C[C@H](O)CC(O)COc1c(Cl)cc(Cl)cc1C(CCOc1ccc(F)cc1)c1ccc(F)cc1 (stereo not given in full)		0.15 µM		4
Cc1nc2ccccc2c(-c2ccccc2)c1OCC(O)C[C@@H](O)CC(=O)O (stereo not given in full)	< 1	> 1 µM	> 5 µM	< 1
CCC(C)(C)C(=O)NC(c1cc(C)cc(C)c1OCC(O)C[C@@H](O)CC(=O)O)C1CCCCC1 (stereo in doubt; 11x) [listing 2 of 2 here]		0.47 µM	10 µM	
CCC(C)(C)OC(=O)C(c1cc(C)cc(C)c1OCC(O)C[C@@H](O)CC(=O)O)C1CCCCC1 (stereo in doubt; 11s) [listing 2 of 2 here]		0.5 µM	1.7 µM	
COc1ccc(C(c2ccc(F)cc2)c2cc(C)cc(C)c2OCC(O)C[C@@H](O)CC(=O)O)cc1 (stereo not given in full)		0.1 µM		
CCC(C)(C)OC(=O)C(c1cc(C)cc(C)c1OCC(O)C[C@@H](O)CC(=O)O)C1CCCCC1 (stereo in doubt; 11r) [listing 2 of 2 here]		0.06 µM	12 µM	
Cc1cc(Cl)cc(CCCOc2ccc(F)cc2)c1OCC(O)C[C@@H](O)CC(=O)O (stereo not given in full)		0.08 µM		10
Cc1cc(Cl)c(OCC(O)C[C@@H](O)CC(=O)O)c(C(c2ccc(F)c(C)c2)c2ccc(F)c(C)c2)c1 (stereo not given in full)		0.27 µM		
Cc1c(OCC(O)C[C@@H](O)CC(=O)O)c(C(c2ccc(F)cc2)c2ccc(F)cc2)cc2ccccc12 (stereo not given in full)	< 1	0.9 µM	20 µM	
